Published values pooled from the literature.
Lines come from different studies, so protocols differ.
Target: Dual specificity mitogen-activated protein kinase kinase 5 (MAP2K5, Homo sapiens, UniProt Q13163)
Sequence (Q13163 1-448, as in one of the studies): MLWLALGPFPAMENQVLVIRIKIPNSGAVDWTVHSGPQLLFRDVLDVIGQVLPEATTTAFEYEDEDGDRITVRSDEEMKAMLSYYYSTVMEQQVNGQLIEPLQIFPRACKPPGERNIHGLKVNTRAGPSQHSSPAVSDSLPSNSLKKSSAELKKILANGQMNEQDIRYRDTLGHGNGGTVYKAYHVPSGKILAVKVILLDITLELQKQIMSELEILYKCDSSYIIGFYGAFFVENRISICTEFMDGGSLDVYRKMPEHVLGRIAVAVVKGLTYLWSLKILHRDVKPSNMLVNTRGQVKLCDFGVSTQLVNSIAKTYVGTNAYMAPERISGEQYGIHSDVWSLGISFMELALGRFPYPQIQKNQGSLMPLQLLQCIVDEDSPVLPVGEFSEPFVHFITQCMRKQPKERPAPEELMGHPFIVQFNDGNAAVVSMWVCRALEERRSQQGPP

Compound	read-out	technique	concentration	remaining binding
Cc1cnc(Nc2ccc(C(=O)N3CCC(N4CCCC4)CC3)cc2)nc1-c1cc2ccccc2s1	binding	competition with immobilised ligand	1 µM	0.4%
C[C@H]1CCN(c2nccc(-c3cnn4ncccc34)n2)C1	binding	–	1 µM	81%
c1cncc(-c2cccc(Nc3nccc(NC4CCCCC4)n3)c2)c1	binding	competition with immobilised ligand	10 µM	23%
O=C(c1ccc(Nc2ncc(Cl)c(-c3cc4ccccc4s3)n2)cc1)N1CCC(N2CCCC2)CC1	binding	competition with immobilised ligand	1 µM	2.9%
C[C@@H]1CN(c2cc(-c3nn(C)c4ccc(OC5(C)CC5)cc34)ncn2)C[C@H](C)O1	cell-free assay	competition with immobilised ligand	1 µM	93%
c1cnn2ncc(-c3ccnc(N4CCC45COC5)n3)c2c1	binding	–	1 µM	30%
CCN1CCN(Cc2ccc(C(=O)Nc3ccc(C)c(Oc4ccc5c(c4)CC(=O)N5)c3)cc2C(F)(F)F)CC1	binding	competition with immobilised ligand	1 µM	100%
N[C@H]1CCN(c2nccc(-c3cnn4ncccc34)n2)C1	binding	–	1 µM	69%
COc1cnc(Nc2cccc(S(N)(=O)=O)c2)nc1N1CCN(c2ccccc2)C(=O)C1	binding	competition with immobilised ligand	1 µM	67%
O=C1NC(c2ccccn2)Sc2ccccc21 (stereo not shown)	cell-free assay	competition with immobilised ligand	1 µM	87%
O=C(c1ccc(Nc2nccc(-c3cc4ccccc4s3)n2)cc1)N1CCC(N2CCCC2)CC1	binding	competition with immobilised ligand	1 µM	16%
CS(=O)(=O)N1CCCC(NC(=O)[C@H](CCC2CCCCC2)NC(=O)c2ccc(CNc3ncnc4c3nnn4-c3ccccc3)cc2)C1 (stereo partly shown)	cell-free assay	competition with immobilised ligand	0.1 µM	100%
C=CC(=O)N1CCC(C(=O)NCC(=O)N2CCN(c3nc(-c4cnc(N)nc4C(F)F)nc(N4CCOCC4)n3)CC2)CC1	binding	competition with immobilised ligand	1 µM	77%
O=C(NCC1CCOCC1)c1n[nH]cc1NC(=O)c1c(F)cccc1F	binding	competition with immobilised ligand	1 µM	68%
COc1ccnn2ncc(-c3ccnc(N(C)C)n3)c12	binding	–	1 µM	76%
CC(=O)C1=C(C)N(c2cccc(C(F)(F)F)c2)C(=O)N[C@@H]1c1ccc(C#N)nc1	cell-free assay	competition with immobilised ligand	1 µM	100%
Nc1ncc2c(n1)-c1c([nH]c3ccc(C#CC4CC4)cc13)CCCC2	binding	competition with immobilised ligand	1 µM	21%
CNC(=O)[C@@H]1CC[C@@H](n2c(-c3ccc4cnccc4c3)nc3ccc(C(=O)NCc4cccc(C(N)=O)c4)cc32)C1	binding	competition with immobilised ligand	1 µM	53%
CN(C)c1nccc(-c2cnn3ncccc23)n1	binding	–	1 µM	68%
CN(C(=O)c1ccccc1)c1cc(N(C)c2ccc3c(c2)CCc2ccc(C(=O)NCCN4CCOCC4)cc2C3=O)ccc1F	cell-free assay	competition with immobilised ligand	1 µM	100%
CN(C)c1nccc(-c2cnc3ncccn23)n1	binding	–	1 µM	48%
COc1ccc2c(O[C@@H]3C[C@H]4C(=O)N[C@]5(C(=O)O)CC5/C=C\CCCCC[C@H](NC(=O)OC5CCCC5)C(=O)N4C3)cc(-c3csc(NC(=O)C(C)C)n3)nc2c1C (stereo partly shown)	cell-free assay	competition with immobilised ligand	1 µM	71%
